For 16 molecules, inhibition, Activity and Ki results are on record in ChEMBL document CHEMBL4613282, “Novel N-Substituted Benzomorphan-Based Compounds: From MOR-Agonist/DOR-Antagonist to Biased/Unbiased MOR Agonists” (ACS Med Chem Lett, 2020).

Active and inactive are the calls of the source. The calls are words filed in the database; no cut-off is given here. Where only a bound is given, the exact number is not on record here.

Data set [1] addresses Mu-type opioid receptor (Homo sapiens) (UniProt P35372). As to the kind of experiment: Agonist activity at EE-tagged MOR (unknown origin) expressed in human HEK293 cells assessed as inhibition of forskolin-induced cAMP accumulation at 10 uM after 30 mins by GloSensor cAMP assay. Format: functional, cell-based. The essentials: (§1)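 HEK293 cells stably expressing MOR, stimulated with 50 μM forskolin in the presence of a range of compound concentrations, up to 10–5 M. Read-out is cAMP accumulation as % of maximum. Triplicate determinations in three independent experiments, mean ± SEM.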

Data set [2] is described as follows: Toxicity in PGE2-induced CD1 mouse model of thermal hyperalgesia assessed as effect on gastrointestinal transit at 8 to 16 mg/kg, sc dosed 30 mins before charcoal suspension administration and measured after 30 mins (reference value: 30 cm). Format: organism-based. The conditions noted are these: in vivo, 0.5 h. The essentials: (§2)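 Run straight after the PGE2 hyperalgesia test, i.e. 30 min after s.c. dosing. Mice received 0.5% charcoal suspension intragastrically. Distance travelled by charcoal along the small intestine measured 30 min after ingestion. Mean ± SEM of 6–7 mice; one-way ANOVA with Bonferroni test versus the saline group.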

The target in data set [3] is Mu-type opioid receptor (Homo sapiens) (UniProt P35372). The experiment in a line: Agonist activity at EE-tagged MOR (unknown origin) expressed in human HEK293 cells assessed as increase in ERK1/2 phosphorylation at 1 uM after 5 mins by Western blot analysis. The format is cell-based. The essentials:
(§3)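 Serum-starved HEK293 cells stably expressing MOR exposed to 1 μM compound for 5, 10 or 15 min. Lysates run on 10% SDS-PAGE and immunoblotted for phospho-ERK1,2, with α-tubulin reprobe as loading check. […] Three independent experiments.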
(In general: A western blot detects proteins with antibodies after separation by electrophoresis.)

The next data set has as its target Mu-type opioid receptor (Rattus norvegicus, UniProt P33535). As to the kind of experiment: Displacement of [3H]-DAMGO from MOR in rat brain membranes incubated for 45 mins by liquid scintillation counting. Format: cell membranes, Membrane. The essentials: (§4)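 Ki as mean ± SEM of three separate experiments, each run in duplicate.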
(In general: In a radioligand displacement assay an active substance lowers the binding of a labelled ligand.)

Data set [4] deals with Delta-type opioid receptor (Rattus norvegicus, UniProt P33533). The experiment in a line: Displacement of [3H]DPDPE from DOR in rat brain membranes incubated for 45 mins by liquid scintillation counting. The format is cell membranes, Membrane. The essentials:
as §4

Data set [5] deals with Mus musculus. As to the kind of experiment: Antinociceptive activity in Swiss […] mouse assessed as effect on tail flick latency at 2.5 to 7.5 mg/kg, ip after 90 mins by radiant heat tail-flick method. Format: functional, organism-based. The essentials:
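Mouse tail-flick test after 2.5–7.5 mg/kg i.p.; saline-treated group as control. Tail-flick latency (s) followed over 90 min. Mean ± SEM from 6–8 mice.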
Background: Hot-plate and tail-flick tests time the reaction to a heat stimulus.

In data set [6] the target is Kappa-type opioid receptor (Cavia porcellus, UniProt P41144). As to the kind of experiment: Displacement of [3H]-U69,593 from KOR in guinea pig brain membranes incubated for 30 mins by liquid scintillation counting. The format is cell membranes, Membrane. The essentials: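 KOR binding measured as [3H]U69,593 displacement. Ki as mean ± SEM of three separate experiments, each run in duplicate.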
Kappa-type opioid receptor, sequence (P41144 whole entry): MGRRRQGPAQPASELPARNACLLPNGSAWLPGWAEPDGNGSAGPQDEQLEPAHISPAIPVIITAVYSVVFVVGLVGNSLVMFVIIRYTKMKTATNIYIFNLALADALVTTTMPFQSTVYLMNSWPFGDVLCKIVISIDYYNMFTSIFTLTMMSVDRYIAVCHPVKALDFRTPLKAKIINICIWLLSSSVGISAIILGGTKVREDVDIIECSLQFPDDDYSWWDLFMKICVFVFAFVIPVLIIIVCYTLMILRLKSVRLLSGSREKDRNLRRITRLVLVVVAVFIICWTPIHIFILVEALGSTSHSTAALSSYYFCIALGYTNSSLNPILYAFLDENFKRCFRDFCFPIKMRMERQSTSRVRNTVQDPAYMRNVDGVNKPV

Data set [7] deals with Mus musculus. The experiment in a line: Antihyperalgesic activity in sc dosed PGE2-induced CD1 mouse model of thermal hyperalgesia at 8 to 16 mg/kg, sc pretreated for 20 mins before PGE2 stimulation and measured after 10 mins by radiant heat […] method. The format is functional, organism-based.
In data set [8] the target is Mu-type opioid receptor (Homo sapiens) (UniProt P35372). The experiment in a line: Agonist activity at EE-tagged MOR (unknown origin) expressed in human HEK293 cells assessed as increase in ERK1/2 phosphorylation at 1 uM after 15 mins by Western blot analysis. Format: cell-based. The essentials:
as §3

A short description of data set [9]: Toxicity in PGE2-induced CD1 mouse model of thermal hyperalgesia assessed as effect on gastrointestinal transit at 4 mg/kg, sc dosed 30 mins before charcoal suspension administration and measured after 30 mins (reference value: 30 cm). Format: organism-based. The conditions noted are these: in vivo, 0.5 h. The essentials: as §2
The subject of data set [10] is Mus musculus. The experiment in a line: Antihyperalgesic activity in sc dosed PGE2-induced CD1 mouse model of thermal hyperalgesia assessed as increase in paw withdrawl latency pretreated with compound for 20 mins before PGE2 stimulation for 10 mins by radiant heat […] method. The format is functional, organism-based. The essentials: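 Mice given compound or solvent s.c. 20 min before intraplantar PGE2 or saline. Hindpaw withdrawal latency to radiant heat measured in the injected paw 10 min after the i.pl. injection. Test compounds dosed 8–16 mg/kg; morphine 1–3 mg/kg and LP1 1–4 mg/kg as comparators. One-way ANOVA with Bonferroni test.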

Data set [11] has as its target Mu-type opioid receptor (Homo sapiens) (UniProt P35372). As to the kind of experiment: Agonist activity at EE-tagged MOR (unknown origin) expressed in human HEK293 cells assessed as inhibition of forskolin-induced cAMP accumulation at 10 uM after 30 mins by GloSensor cAMP assay relative to control. Format: functional, cell-based. The essentials: as §1
For data set [12] the target is unchanged. As to the kind of experiment: Biased agonist activity at EE-tagged MOR (unknown origin) expressed in human HEK293 cells assessed as increase in ERK1/2 phosphorylation levels at 1 uM after 15 mins by Western blot analysis. Format: cell-based. The essentials: as §3

Mu-type opioid receptor (Homo sapiens), sequence (P35372 whole entry): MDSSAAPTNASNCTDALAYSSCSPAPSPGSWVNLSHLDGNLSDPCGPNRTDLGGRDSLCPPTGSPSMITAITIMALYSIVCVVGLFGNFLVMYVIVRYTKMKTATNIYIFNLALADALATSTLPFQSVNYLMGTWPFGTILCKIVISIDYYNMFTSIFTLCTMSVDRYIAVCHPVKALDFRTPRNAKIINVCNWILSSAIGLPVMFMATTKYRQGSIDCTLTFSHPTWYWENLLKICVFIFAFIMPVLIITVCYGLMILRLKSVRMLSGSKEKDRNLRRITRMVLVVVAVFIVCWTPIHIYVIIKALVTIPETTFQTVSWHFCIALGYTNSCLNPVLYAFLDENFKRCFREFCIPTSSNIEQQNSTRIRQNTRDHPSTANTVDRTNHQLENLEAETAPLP
Delta-type opioid receptor, sequence (P33533 whole entry): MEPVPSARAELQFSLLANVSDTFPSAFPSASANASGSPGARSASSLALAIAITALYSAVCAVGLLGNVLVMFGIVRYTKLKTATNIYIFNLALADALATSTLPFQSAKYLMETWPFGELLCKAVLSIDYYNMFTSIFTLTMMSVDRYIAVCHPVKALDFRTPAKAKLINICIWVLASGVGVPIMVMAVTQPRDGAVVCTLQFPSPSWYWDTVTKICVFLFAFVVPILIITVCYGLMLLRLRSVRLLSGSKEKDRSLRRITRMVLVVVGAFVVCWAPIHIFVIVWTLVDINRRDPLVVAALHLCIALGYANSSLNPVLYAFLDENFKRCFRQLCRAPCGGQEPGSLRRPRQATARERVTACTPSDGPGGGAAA
Mu-type opioid receptor, sequence (P33535 whole entry): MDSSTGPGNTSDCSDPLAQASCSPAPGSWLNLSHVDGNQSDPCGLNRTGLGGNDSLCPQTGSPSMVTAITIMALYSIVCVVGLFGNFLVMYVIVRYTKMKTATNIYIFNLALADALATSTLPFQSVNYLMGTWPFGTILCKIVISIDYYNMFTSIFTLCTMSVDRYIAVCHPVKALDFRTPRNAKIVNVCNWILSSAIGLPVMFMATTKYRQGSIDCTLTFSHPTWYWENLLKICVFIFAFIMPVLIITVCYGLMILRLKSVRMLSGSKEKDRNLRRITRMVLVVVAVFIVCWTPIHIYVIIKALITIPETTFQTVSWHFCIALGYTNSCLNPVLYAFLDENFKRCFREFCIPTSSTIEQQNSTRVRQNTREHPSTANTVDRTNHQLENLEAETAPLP

With `Cc1cccc(C)c1NC(=O)CCN1CC[C@@]2(C)c3cc(O)ccc3C[C@@H]1[C@@H]2C`, the inhibition result in data set [1] was “inactive”. The Activity in [2] was 30 cm. Also, the result in [3] was Active. Also, the Ki at Mu-type opioid receptor was found to be 7.4 nM; in [4], 277 nM; in [6], 252 nM. Moreover, the outcome (in the data set with Mus musculus [5]; in the data set with Mus musculus [7]; in data set [8]) was inactive.

For `Cc1cccc(C)c1N(Cc1ccccc1)C(=O)CCN1CC[C@@]2(C)c3cc(O)ccc3C[C@@H]1[C@@H]2C`, the Ki on Mu-type opioid receptor is 400 nM; in [4], > 5000 nM; in [6], > 3000 nM.

In the case of `C[C@H]1[C@H]2Cc3ccc(O)cc3[C@]1(C)CCN2CCN(Cc1ccccc1)c1ccccc1`, the values for the Ki (on Mu-type opioid receptor; in data set [4]; in data set [6]) were 244 nM, > 1000 nM and > 3000 nM, respectively.

Turning to `Cc1cc(C)c(NC(=O)CCN2CC[C@@]3(C)c4cc(O)ccc4C[C@@H]2[C@@H]3C)c(C)c1`, in data set [1], the inhibition result was “inactive”. In addition, the Ki at Mu-type opioid receptor is 43.7 nM; in data set [4], > 2000 nM; in [6], 313 nM.

In the case of `Cc1ccc(C)c(NCCN2CC[C@@]3(C)c4cc(O)ccc4C[C@@H]2[C@@H]3C)c1`, the Ki on Mu-type opioid receptor was 182 nM; in [4] it was > 5000 nM; in data set [6], > 2000 nM.

Turning to `Cc1cc(C)c(N(Cc2ccccc2)C(=O)CCN2CC[C@@]3(C)c4cc(O)ccc4C[C@@H]2[C@@H]3C)c(C)c1`, the values for the inhibition constant (Ki) (on Mu-type opioid receptor; in data set [4]; in data set [6]) were 504 nM, > 5000 nM and 444 nM, respectively.

For the molecule `Cc1ccc(N(Cc2ccccc2)C(=O)CCN2CC[C@@]3(C)c4cc(O)ccc4C[C@@H]2[C@@H]3C)c(C)c1`, the Ki at Mu-type opioid receptor was 165 nM; in data set [4], > 5000 nM; in [6] it was > 2000 nM.

As for `C[C@H]1[C@H]2Cc3ccc(O)cc3[C@]1(C)CCN2CCC(=O)Nc1ccccc1`, the outcome in data set [3] was Active. Further, the outcome in data set [8] was inactive. In addition, in [9], the Activity result is listed as “Toxic”.

For `Cc1ccc(NCCN2CC[C@@]3(C)c4cc(O)ccc4C[C@@H]2[C@@H]3C)c(C)c1`, the Ki at Mu-type opioid receptor is 129 nM; in data set [4], > 5000 nM; in data set [6] it was > 1000 nM.

As for `CN1CC[C@]23c4c5ccc(O)c4O[C@H]2[C@@H](O)C=C[C@H]3[C@H]1C5`, the Activity result in the data set with Mus musculus [10] is “Dose-dependent effect”.

For `Oc1ccc2c3c1O[C@H]1c4[nH]c5ccccc5c4C[C@@]4(O)[C@@H](C2)N(CC2CC2)CC[C@]314` [NALTRINDOLE], the Ki in data set [4] came to 0.83 nM.

In the case of `Cc1ccc(C)c(NC(=O)CCN2CC[C@@]3(C)c4cc(O)ccc4C[C@@H]2[C@@H]3C)c1`, the Activity in data set [2] was 30 cm. For the same molecule, the figures for the Ki (at Mu-type opioid receptor; in data set [4]; in [6]) were 7.9 nM, 478 nM and 480 nM, respectively. The inhibition in data set [11] was determined as 50%. For the same molecule, the outcome in the data set with Mus musculus [5] and with Mus musculus [7] was inactive. In addition, the outcome in data set [12] was Active.

On to `CCc1cccc(C)c1NC(=O)CCN1CC[C@@]2(C)c3cc(O)ccc3C[C@@H]1[C@@H]2C`, for which the inhibition entry in data set [1] was “inactive”. The Activity in data set [2] worked out at 30 cm. Besides, the outcome in [3] was Active. Also, the Ki on Mu-type opioid receptor stood at 14.9 nM; in data set [4], 198 nM; in data set [6] it was 320 nM. Besides, the outcome (with Mus musculus [7]; in [8]) was inactive.

Regarding `CCc1cccc(C)c1N(Cc1ccccc1)C(=O)CCN1CC[C@@]2(C)c3cc(O)ccc3C[C@@H]1[C@@H]2C`, the Ki on Mu-type opioid receptor is 1540 nM; in data set [4], > 5000 nM; in data set [6], 151 nM.

`C[C@H]1[C@H]2Cc3ccc(O)cc3[C@]1(C)CCN2CCC(=O)N(Cc1ccccc1)c1ccccc1`: the Ki on Mu-type opioid receptor was 606 nM; in data set [4], > 5000 nM; in data set [6], > 5000 nM.

`Cc1ccc(NC(=O)CCN2CC[C@@]3(C)c4cc(O)ccc4C[C@@H]2[C@@H]3C)c(C)c1`: in data set [1], the inhibition result was “inactive”. Further, the Activity in data set [2] is 30 cm. Further, the outcome in data set [3] was Active. Also, the Ki on Mu-type opioid receptor came to 20.8 nM; in data set [4], 474 nM; in [6], 340 nM. Besides, the outcome (in the data set with Mus musculus [7]; in [8]) was inactive.

Broadly, the inhibition is the percentage by which the read-out fell short of the control. Usually Ki stands for a dissociation constant, usually derived from enzyme kinetics or from competition with a known ligand. Read a low Ki as a stronger hold on the target.
